Tests used:
[1] = biological target: T1, Urokinase-type plasminogen activator (Homo sapiens, UniProt P00749); assay: Inhibition of human uPA
Plasminogen = Plasminogen (Homo sapiens, UniProt P00747); assay: Inhibition of human plasmin
In short: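 Plasmin from human plasma, approx. 5 mU, in Tris pH 7.4, with a 15-min 37 °C inhibitor preincubation. […] Initial rate is read at 405 nm, in duplicate, and IC50 is obtained by four-parameter logistic fitting.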

[2] = biological target: Tissue-type plasminogen activator (Homo sapiens, UniProt P00750); assay: Inhibition of recombinant tPA
In short: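 Recombinant tPA, approx. 5 mU, in Tris pH 8.3, is preincubated with inhibitor for 15 min at 37 °C. S-2288 is then added at 1.25 mM (Km 1 mM). Absorbance change is read at 405 nm, in duplicate, and IC50 comes from a four-parameter logistic fit.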

[3] = Inhibition of bovine trypsin; design: species or system Bos taurus
In short: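 Bovine trypsin, approx. 5 mU, is preincubated with inhibitor for 15 min at 37 °C. BAPNA substrate is then added at 425 µM (Km 1 mM) in Tris pH 8.2. The pNA release rate is read at 405 nm, duplicate wells, and IC50 comes from a four-parameter logistic fit.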

Prothrombin = Prothrombin (Homo sapiens, UniProt P00734); assay: Inhibition of human thrombin
In short: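 Thrombin from human plasma, approx. 5 mU, in Tris pH 8.3, with a 15-min 37 °C inhibitor preincubation. […] Initial rate is read at 405 nm, duplicates, and IC50 is obtained by four-parameter logistic fitting.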

[4] = biological target: Coagulation factor X (Bos taurus) (UniProt P00743); assay: (§1) Inhibition of bovine F10a at 250 uM
Homo sapiens [5] = species on record: Homo sapiens; assay: Selectivity index, IC50 for recombinant tPA/IC50 for human uPA
Homo sapiens [6] = species on record: Homo sapiens; assay: Selectivity index, IC50 for human plasmin/IC50 for human uPA
[7] = biological target: Thrombin and urokinase-type plasminogen activator (Homo sapiens) (UniProt P00734+P00749); assay: Selectivity index, IC50 for human thrombin/IC50 for human uPA; type: protein assay
[8] = Selectivity index, IC50 for bovine trypsin/IC50 for human uPA
[9] = biological target: Coagulation factor X (Bos taurus) (UniProt P00743); assay: Inhibition of bovine F10a at 125 uM
Coagulation factor X [10] = biological target: T2, Coagulation factor X (Bos taurus, UniProt P00743); assay: Inhibition of bovine F10a
[11] = Selectivity index, IC50 for bovine F10a/IC50 for human uPA
[12] = Selectivity for mouse uPA over plasmin
[13] = Selectivity for mouse uPA over tPA
Coagulation factor X [14] = biological target: T2, Coagulation factor X; assay: as §1
[15] = biological target: T1, Urokinase-type plasminogen activator; assay: Inhibition of mouse uPA; conditions: target entry is the homologue from another species

Plasminogen, sequence (P00747 97-580 limits assumed): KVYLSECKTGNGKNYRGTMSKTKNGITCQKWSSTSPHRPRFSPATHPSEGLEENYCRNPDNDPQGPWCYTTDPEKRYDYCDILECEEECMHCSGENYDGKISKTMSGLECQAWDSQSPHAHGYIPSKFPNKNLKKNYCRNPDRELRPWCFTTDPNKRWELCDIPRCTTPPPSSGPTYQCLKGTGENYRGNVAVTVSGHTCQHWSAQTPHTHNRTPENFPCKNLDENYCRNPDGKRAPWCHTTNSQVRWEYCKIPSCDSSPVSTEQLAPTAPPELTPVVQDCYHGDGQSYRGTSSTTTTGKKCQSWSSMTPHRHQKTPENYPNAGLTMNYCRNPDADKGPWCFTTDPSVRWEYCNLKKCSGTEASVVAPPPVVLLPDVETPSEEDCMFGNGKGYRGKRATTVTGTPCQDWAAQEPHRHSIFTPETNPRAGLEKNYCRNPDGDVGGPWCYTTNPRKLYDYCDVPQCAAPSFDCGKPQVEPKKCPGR
Plasminogen, sequence (P00747 581-810 limits assumed): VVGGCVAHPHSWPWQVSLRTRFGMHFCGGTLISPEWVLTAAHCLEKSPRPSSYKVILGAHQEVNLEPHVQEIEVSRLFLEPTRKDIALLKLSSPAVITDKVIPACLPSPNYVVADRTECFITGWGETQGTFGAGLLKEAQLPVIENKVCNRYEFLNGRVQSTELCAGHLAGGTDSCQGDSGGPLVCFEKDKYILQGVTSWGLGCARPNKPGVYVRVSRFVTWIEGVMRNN
Coagulation factor X (Bos taurus), sequence (P00743 41-180 limits assumed): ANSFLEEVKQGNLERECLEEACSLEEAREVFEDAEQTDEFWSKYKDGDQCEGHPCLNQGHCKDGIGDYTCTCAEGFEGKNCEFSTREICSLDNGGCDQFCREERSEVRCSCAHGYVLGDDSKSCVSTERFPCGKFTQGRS
Coagulation factor X (Bos taurus), sequence (P00743 234-492 limits assumed): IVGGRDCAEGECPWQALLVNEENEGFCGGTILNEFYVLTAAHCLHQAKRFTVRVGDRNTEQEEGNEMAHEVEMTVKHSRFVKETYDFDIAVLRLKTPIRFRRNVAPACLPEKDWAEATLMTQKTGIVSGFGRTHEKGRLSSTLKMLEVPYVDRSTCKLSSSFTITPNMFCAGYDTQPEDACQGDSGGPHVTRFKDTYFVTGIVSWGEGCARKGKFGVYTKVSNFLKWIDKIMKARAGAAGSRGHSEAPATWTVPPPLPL
T2 sequence (P00743 41-180 limits assumed): as the sequence (P00743 41-180 limits assumed) above
T2 sequence (P00743 234-492 limits assumed): as the sequence (P00743 234-492 limits assumed) above
Tissue-type plasminogen activator, sequence (P00750 whole entry): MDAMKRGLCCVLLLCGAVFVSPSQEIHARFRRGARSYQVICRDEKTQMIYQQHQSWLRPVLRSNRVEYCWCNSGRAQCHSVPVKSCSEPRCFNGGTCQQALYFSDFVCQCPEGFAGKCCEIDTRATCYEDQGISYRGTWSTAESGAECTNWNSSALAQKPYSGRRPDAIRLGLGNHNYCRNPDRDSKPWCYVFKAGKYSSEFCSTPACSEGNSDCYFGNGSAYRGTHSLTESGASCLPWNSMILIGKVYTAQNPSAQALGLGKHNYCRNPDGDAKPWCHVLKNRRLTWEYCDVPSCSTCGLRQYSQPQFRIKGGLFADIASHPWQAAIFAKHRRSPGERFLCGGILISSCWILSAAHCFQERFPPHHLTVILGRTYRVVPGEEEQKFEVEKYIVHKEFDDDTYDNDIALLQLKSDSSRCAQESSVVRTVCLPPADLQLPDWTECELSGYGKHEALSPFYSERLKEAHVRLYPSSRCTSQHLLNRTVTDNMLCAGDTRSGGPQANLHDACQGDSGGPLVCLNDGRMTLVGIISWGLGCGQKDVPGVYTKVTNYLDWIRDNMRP

| SMILES | IC50 [1] | IC50 (Plasminogen) | IC50 [2] | IC50 [3] | IC50 (Prothrombin) | inhibition [4] | Selectivity index (Homo sapiens [5]) | Selectivity index (Homo sapiens [6]) | Selectivity index [7] | Selectivity index [8] | inhibition [9] | IC50 (Coagulation factor X [10]) | Selectivity index [11] | Selectivity ratio [12] | Selectivity ratio [13] | IC50 (Coagulation factor X [14]) | IC50 [15] |
| --- | --- | --- | --- | --- | --- | --- | --- | --- | --- | --- | --- | --- | --- | --- | --- | --- | --- |
| C[C@H](NC(=O)[C@@H](CO)NS(=O)(=O)c1ccccc1)C(=O)NC(Cc1ccc(NC(=N)N)cc1)P(=O)(Oc1ccccc1)Oc1ccccc1 (stereo partly specified) | 2.6 nM | 1900 nM | 3100 nM | 160 nM | 4900 nM | 64% | 1200 | 740 | 1900 | 60 |  |  |  |  |  |  |  |
| C[C@H](NC(=O)[C@@H](CO)NC(=O)OCc1ccccc1)C(=O)NC(Cc1ccc(NC(=N)N)cc1)P(=O)(Oc1ccccc1)Oc1ccccc1 (stereo partly specified) |  |  |  | 300 nM |  |  | 1000 | 470 | 4700 | 70 | 43% |  |  |  |  |  |  |
| C[C@H](NC(=O)[C@@H](CO)NS(=O)(=O)c1ccc(C#N)cc1)C(=O)NC(Cc1ccc(N=C(N)N)cc1)P(=O)(Oc1ccccc1)Oc1ccccc1 (stereo partly specified) | 6.2 nM | 900 nM | 6600 nM |  | 7500 nM |  |  |  |  |  |  |  |  |  |  |  |  |
| C[C@H](NC(=O)[C@@H](CO)NS(=O)(=O)c1cccs1)C(=O)NC(Cc1ccc(N=C(N)N)cc1)P(=O)(Oc1ccccc1)Oc1ccccc1 (stereo partly specified) | 1.5 nM | 1540 nM | 3400 nM |  | 4300 nM |  |  |  |  |  |  |  |  |  |  |  |  |
| C[C@H](NC(=O)[C@@H](CO)NC(=O)c1ccccc1)C(=O)NC(Cc1ccc(N=C(N)N)cc1)P(=O)(Oc1ccccc1)Oc1ccccc1 (stereo partly specified) | 5 nM | 15000 nM | 15000 nM |  | 22000 nM |  |  |  |  |  |  |  |  |  |  |  |  |
| COc1ccc(S(=O)(=O)N[C@H](CO)C(=O)N[C@@H](C)C(=O)NC(Cc2ccc(NC(=N)N)cc2)P(=O)(Oc2ccccc2)Oc2ccccc2)cc1 (stereo partly specified) | 5.8 nM | 1700 nM | 4300 nM | 360 nM | 1670 nM |  | 740 | 293 | 288 | 60 |  | 100000 nM | 19000 |  |  |  |  |
| Cc1ccc(C(=O)N[C@H](CO)C(=O)N[C@@H](C)C(=O)NC(Cc2ccc(NC(=N)N)cc2)P(=O)(Oc2ccccc2)Oc2ccccc2)cc1 (stereo partly specified) | 7 nM | 5000 nM | 16000 nM | 160 nM | 67000 nM | 53% | 2300 | 700 | 9600 | 23 |  |  |  |  |  |  |  |
| C[C@H](NC(=O)[C@@H](CO)NC(=O)OCc1ccccc1)C(=O)NC(CCCNC(=N)N)P(=O)(Oc1ccccc1)Oc1ccccc1 (stereo partly specified) |  |  |  |  |  |  |  |  |  |  |  | 65000 nM |  |  |  |  |  |
| CC(=O)Nc1ccc(OP(=O)(Oc2ccc(NC(C)=O)cc2)C(Cc2ccc(NC(=N)N)cc2)NC(=O)[C@H](C)NC(=O)[C@@H](CO)NC(=O)OCc2ccccc2)cc1 (stereo partly specified) |  |  |  | 200 nM |  | 58% | 1000 | 130 | 200 | 30 |  |  |  | 5 | 5 |  |  |
| C[C@H](NC(=O)[C@@H](CO)NC(=O)c1cccs1)C(=O)NC(Cc1ccc(NC(=N)N)cc1)P(=O)(Oc1ccccc1)Oc1ccccc1 (stereo partly specified) |  |  |  |  |  |  | 1900 | 1400 | 5000 | 40 |  |  |  |  |  |  |  |
| C[C@H](NC(=O)[C@@H](CO)NS(=O)(=O)c1ccc(C#N)cc1)C(=O)NC(Cc1ccc(NC(=N)N)cc1)P(=O)(Oc1ccccc1)Oc1ccccc1 (stereo partly specified) |  |  |  | 440 nM |  | 53% | 1100 | 145 | 1200 | 70 |  |  |  |  |  |  |  |
| C[C@H](NC(=O)[C@@H](CO)NC(=O)c1cccs1)C(=O)NC(Cc1ccc(N=C(N)N)cc1)P(=O)(Oc1ccccc1)Oc1ccccc1 (stereo partly specified) | 6.9 nM | 10000 nM | 13000 nM |  | 35000 nM |  |  |  |  |  |  |  |  |  |  | 250000 nM |  |
| C[C@H](NC(=O)[C@@H](CO)NC(=O)c1ccccc1)C(=O)NC(Cc1ccc(NC(=N)N)cc1)P(=O)(Oc1ccccc1)Oc1ccccc1 (stereo partly specified) |  |  |  | 400 nM |  | 45% | 3000 | 3000 | 5400 | 80 |  |  |  |  |  |  |  |
| C[C@H](NC(=O)[C@@H](CO)NS(=O)(=O)c1cccs1)C(=O)NC(Cc1ccc(NC(=N)N)cc1)P(=O)(Oc1ccccc1)Oc1ccccc1 (stereo partly specified) |  |  |  | 98 nM |  | 68% | 2300 | 1000 | 2800 | 65 |  |  |  |  |  |  |  |
| C[C@H](NC(=O)[C@@H](CO)NS(=O)(=O)c1cccc2ccccc12)C(=O)NC(Cc1ccc(NC(=N)N)cc1)P(=O)(Oc1ccccc1)Oc1ccccc1 (stereo partly specified) |  |  |  | 280 nM |  |  | 760 | 155 | 1000 | 50 |  |  | 16600 |  |  |  |  |
| C[C@H](NC(=O)[C@@H](CO)NS(=O)(=O)c1cccc2ccccc12)C(=O)NC(Cc1ccc(N=C(N)N)cc1)P(=O)(Oc1ccccc1)Oc1ccccc1 (stereo partly specified) | 5.8 nM | 990 nM | 4400 nM |  | 6000 nM |  |  |  |  |  |  | 96000 nM |  |  |  |  |  |
| C[C@H](NC(=O)[C@@H](CO)NC(=O)C1C2CC3CC(C2)CC1C3)C(=O)NC(Cc1ccc(NC(=N)N)cc1)P(=O)(Oc1ccccc1)Oc1ccccc1 (stereo partly specified) | 8 nM | 5000 nM | 8600 nM | 160 nM | 6000 nM | 62% | 1000 | 600 | 750 | 20 |  |  |  |  |  |  |  |
| C[C@H](NC(=O)[C@@H](CO)NS(=O)(=O)Cc1ccccc1)C(=O)NC(Cc1ccc(NC(=N)N)cc1)P(=O)(Oc1ccccc1)Oc1ccccc1 (stereo partly specified) | 3.5 nM | 37 nM | 280 nM | 310 nM | 770 nM |  | 80 | 11 | 220 | 90 |  | 33000 nM | 9400 |  |  |  |  |
| Cc1ccccc1C(=O)N[C@H](CO)C(=O)N[C@@H](C)C(=O)NC(Cc1ccc(NC(=N)N)cc1)P(=O)(Oc1ccccc1)Oc1ccccc1 (stereo partly specified) | 5 nM | 7200 nM | 5500 nM | 140 nM | 15900 nM | 57% | 1100 | 1400 | 3200 | 30 |  |  |  |  |  |  |  |
| Cc1cccc(C(=O)N[C@H](CO)C(=O)N[C@@H](C)C(=O)NC(Cc2ccc(N=C(N)N)cc2)P(=O)(Oc2ccccc2)Oc2ccccc2)c1 (stereo partly specified) | 4.4 nM | 8000 nM | 18000 nM |  | 34000 nM |  |  |  |  |  |  |  |  |  |  |  |  |
| CC(=O)Nc1ccc(OP(=O)(Oc2ccc(NC(C)=O)cc2)C(Cc2ccc(N=C(N)N)cc2)NC(=O)[C@H](C)NC(=O)[C@@H](CO)NC(=O)OCc2ccccc2)cc1 (stereo partly specified) | 6.7 nM | 900 nM | 6400 nM |  | 1500 nM |  |  |  |  |  |  |  |  |  |  |  | 410 nM |
| Cc1cccc(C(=O)N[C@H](CO)C(=O)N[C@@H](C)C(=O)NC(Cc2ccc(NC(=N)N)cc2)P(=O)(Oc2ccccc2)Oc2ccccc2)c1 (stereo partly specified) |  |  |  | 160 nM |  | 56% | 4000 | 1800 | 7700 | 40 |  |  |  |  |  |  |  |
| C[C@H](NC(=O)[C@@H](CO)NC(=O)OCc1ccccc1)C(=O)NC(Cc1ccc(N=C(N)N)cc1)P(=O)(Oc1ccccc1)Oc1ccccc1 (stereo partly specified) | 4.3 nM | 2000 nM | 4600 nM |  | 20000 nM |  |  |  |  |  |  |  |  |  |  |  |  |
| C[C@H](NC(=O)[C@@H](CO)NC(=O)OCc1ccccc1)C(=O)NC(CCCN=C(N)N)P(=O)(Oc1ccccc1)Oc1ccccc1 (stereo partly specified) |  |  |  |  |  |  | 40 | 300 | 8 |  |  |  | 1100 |  |  |  |  |
| Cc1cccc(C)c1C(=O)N[C@H](CO)C(=O)N[C@@H](C)C(=O)NC(Cc1ccc(NC(=N)N)cc1)P(=O)(Oc1ccccc1)Oc1ccccc1 (stereo partly specified) | 6 nM | 4200 nM | 3600 nM | 220 nM | 6300 nM | 62% | 600 | 700 | 1000 | 40 |  |  |  |  |  |  |  |
| C[C@H](NC(=O)[C@@H](CO)NS(=O)(=O)c1ccc(Br)cc1)C(=O)NC(Cc1ccc(NC(=N)N)cc1)P(=O)(Oc1ccccc1)Oc1ccccc1 (stereo partly specified) | 6.6 nM | 900 nM | 3700 nM | 240 nM | 2980 nM |  | 560 | 136 | 451 | 36 |  | 58000 nM | 9000 |  |  |  |  |

— ChEMBL document CHEMBL1149362, “Diphenyl phosphonate inhibitors for the urokinase-type plasminogen activator: optimization of the P4 position” (J Med Chem, 2006)
